# Measured values reported in ChEMBL document CHEMBL2151010, “Characterization of a designed vascular endothelial growth factor receptor antagonist helical peptide with antiangiogenic activity in vivo” (J Med Chem, 2011).
# Active and inactive are the calls of the source. The calls are words filed in the database; no cut-off is given here. Residues, ends and D or L forms follow the SMILES beside them.
# Experiments:
# HUVEC [1] = test: Binding affinity to VEGFR in human HUVEC grown in serum deprived medium using fluorescein-labeled compound at 50 to 5000 nM after 5 mins by flow cytometry; type: cell-based
# Procedure, shortened: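 HUVECs (3 × 10^4/100 μL) were suspended in EBM-2 with 0.1% heparin and 0.1% BSA. They were incubated for 5 min at 4 C in the dark with fluorescein-labelled peptide (50, 500, 5000 nM). For competition, 500 nM labelled peptide was used with VEGF165 (0.05, 5, 500 nM). Cells were washed, resuspended in PBS and analysed by flow cytometry. A PE-conjugated anti-β-1 integrin antibody (1:100) was the technical control.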
# HUVEC [2] = test: Antagonist activity at VEGFR in human HUVEC grown in serum deprived medium assessed as inhibition of VEGF165-induced ERK1/2 phosphorylation at 50 nM after 15-30 mins by Western blot analysis; type: functional, cell-based
# Procedure, shortened: (§1)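 Serum-starved HUVECs in EBM-2 with 0.1% heparin and 0.1% BSA were treated at 37 C for 15 and 30 min with peptide, with or without VEGF165 (25 ng/mL). Total lysates (25 μg) were run on 12% SDS-PAGE and blotted for phospho-ERK1/2 and phospho-AKT. Total ERK1/2, AKT and GAPDH served as loading controls. Detection was by HRP secondary antibody and ECL.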
# HUVEC [3] = test: Antagonist activity at VEGFR in human HUVEC grown in serum deprived medium assessed as inhibition of VEGF165-induced AKT phosphorylation at 50 nM after 15-30 mins by Western blot analysis; type: functional, cell-based; procedure, shortened: as §1
# HUVEC [4] = test: Induction of apoptosis in human HUVEC grown in serum deprived medium assessed as caspase 3 activity at 12.5 to 50 nM after 8 hrs by spectrofluorometry; type: functional, cell-based
# Procedure, shortened: (§2)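 Lysates of serum-deprived HUVECs (2 × 10^4 cells) were prepared in 50 mM Hepes, 1 mM DTT, 0.1 mM EDTA, 0.1% NP-40 and 0.1% CHAPS. Protein (20 μg) was incubated with 20 μM Ac-DEVD-AMC at 37 C for 3 h. Released AMC was read by spectrofluorometry at 380 nm excitation and 440 nm emission.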
# HUVEC [5] = test: Induction of apoptosis in human HUVEC grown in serum deprived medium at 12.5 nM after 24 hrs by annexin V/fluorescein isothiocyanate-based flow cytometry; type: functional, cell-based
# HUVEC [6] = test: Inhibition of VEGF165-induced cell proliferation in human HUVEC grown in serum deprived medium at 12.5 to 50 nM after 24 hrs relative to acetyl-KQMYLELGYATIKWL-amide; type: functional
# Procedure, shortened: (§3)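 HUVECs were seeded at 1200 cells/well and switched after 24 h to EBM-2 with 0.1% heparin and 0.1% BSA. They were treated with peptide, with or without VEGF165 (25 ng/mL), for 24 or 48 h at 37 C. DNA content was measured with CyQUANT NF reagent (1 h, 37 C) at 485 nm excitation. Quadruplicate samples were used, and values were expressed as percentage of proliferating cells.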
# HUVEC [7] = test: Inhibition of VEGF165-induced cell proliferation in human HUVEC grown in serum deprived medium at 12.5 to 50 nM after 48 hrs; type: functional; procedure, shortened: as §3
# A-375 [8] = test: Antitumor activity against human A375 cells xenografted in athymic nude-Foxn1 nu/nu mouse assessed as tumor growth inhibition at 200 nM intratumorally administered for 15 days measured after 15 days relative to untreated control; type: functional
# Procedure, shortened: (§4)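 A375 cells (5 × 10^6 in 150 μL Hanks' solution) were injected subcutaneously on the back of 6-week-old female athymic nude-Foxn1nu/nu mice. After one week, mice were randomized (10/group) to PBS (100 μL) or peptide (200 nM), given intratumorally twice weekly. Tumours were measured by caliper and volume was calculated as V = (ab²)/2. Groups were compared by ANOVA.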
# A-375 [9] = test: Antitumor activity against human A375 cells xenografted in athymic nude-Foxn1 nu/nu mouse assessed as tumor growth inhibition at 200 nM intratumorally administered for 15 days measured after 15 days relative to acetyl-KQMYLELGYATIKWL-amide; type: functional; procedure, shortened: as §4
# A-375 [10] = test: Antitumor activity against human A375 cells xenografted in athymic nude-Foxn1 nu/nu mouse assessed as inhibition of tumor angiogenesis measuring CD31 expression at 200 nM intratumorally administered for 7 days by immunohistochemical analysis; type: functional
# Procedure, shortened: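 Tumours from A375 xenografts in nude mice, treated intratumorally with peptide (200 nM) or PBS twice weekly, were excised after 1 week. They were formalin-fixed and cut into 5 μm paraffin sections. Sections were stained for CD31 by avidin-biotin peroxidase with diaminobenzidine and counterstained with hematoxylin.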
# HUVEC [11] = test: Antagonist activity at VEGFR in human HUVEC grown in serum deprived medium assessed as inhibition of VEGF165-induced ERK1/2 phosphorylation at 50 nM after 24 hrs by Western blot analysis; type: functional, cell-based
# Procedure, shortened: (§5)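 Whole-cell lysates (25 μg) were run on 12% SDS-PAGE and immunoblotted for phospho-ERK1/2 and phospho-RB. Total ERK1/2, RB and GAPDH were the loading controls. Read-out was ECL.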
# HUVEC [12] = test: Antagonist activity at VEGFR in human HUVEC grown in serum deprived medium assessed as inhibition of VEGF165-induced RB phosphorylation at 50 nM after 15-30 mins by Western blot analysis; type: functional, cell-based
# HUVEC [13] = test: Antagonist activity at VEGFR in human HUVEC grown in serum deprived medium assessed as inhibition of VEGF165-induced ERK1/2 phosphorylation at 12.5 nM after 24 hrs by Western blot analysis; type: functional, cell-based; procedure, shortened: as §5
# [14] = Half life of the compound; type: physicochemical
# Procedure, shortened: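 Peptide was diluted to a final 0.5 mg/mL in 25% (v:v) pooled human male AB serum at 37 C. Aliquots were taken at 0, 15, 30, 60, 90 and 120 min and at 24 h, centrifuged at 4 C and diluted to 0.1 mg/mL. Remaining intact peptide was quantified by RP-HPLC on a C18 column with 38–48% CH3CN (0.1% TFA) elution.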
# [15] = Antiangiogenic activity against VEGF165-induced CD1 nude mouse endothelial cells at 200 nM after 21 days by FITC-based fluorescence microscopy
# HUVEC [16] = test: Antagonist activity at VEGFR in human HUVEC grown in serum deprived medium assessed as inhibition of VEGF165-induced RB phosphorylation at 50 nM after 15-30 mins by Western blot analysis
# HUVEC [17] = test: Induction of apoptosis in human HUVEC grown in serum deprived medium assessed as caspase 3 activity at 50 nM after 8 hrs by spectrofluorometry; type: functional, cell-based; procedure, shortened: as §2
# HUVEC [18] = test: Inhibition of VEGF165-induced cell proliferation in human HUVEC grown in serum deprived medium at 50 nM after 24 hrs; type: functional, cell-based; procedure, shortened: as §3
# HUVEC [19] = test: Inhibition of VEGF165 induced cell proliferation in human HUVEC grown in serum deprived medium at 50 nM after 48 hrs; type: functional, cell-based; procedure, shortened: as §3
# Endothelial cell = test: Antiangiogenic activity against VEGF165-induced CD1 nude mouse endothelial cells at 200 nM after 21 days by FITC-based fluorescence microscopy
Activity (HUVEC [1]),half-life [14] [h],SMILES,inhibition (HUVEC [2]),inhibition (HUVEC [3]),Activity (HUVEC [4]),Activity (HUVEC [5]),inhibition (INH) (HUVEC [6]) [%],inhibition (INH) (HUVEC [7]) [%],TGI (A-375 [8]),TGI (A-375 [9]) [%],inhibition (INH) (A-375 [10]) [%],inhibition (HUVEC [11]),inhibition (HUVEC [12]),inhibition (HUVEC [13]),Activity [15] [%],inhibition (HUVEC [16]),Activity (HUVEC [17]),inhibition (HUVEC [18]),inhibition (HUVEC [19]),Activity (Endothelial cell)
Active,1.5,CC[C@H](C)[C@H](NC(=O)CNC(=O)[C@H](CCCCN)NC(=O)[C@H](Cc1ccc(O)cc1)NC(=O)[C@H](C)NC(=O)[C@H](CC(C)C)NC(=O)[C@H](CCC(N)=O)NC(=O)[C@H](Cc1ccc(O)cc1)NC(=O)[C@H](CC(C)C)NC(=O)[C@H](CCC(=O)O)NC(=O)[C@H](CCSC)NC(=O)[C@H](Cc1c[nH]c2ccccc12)NC(=O)[C@@H](NC(=O)[C@H](CC(C)C)NC(=O)[C@H](CCCCN)NC(C)=O)[C@@H](C)O)C(N)=O (Ac-KLTWMELYQLAYKGI-NH2),Active,Active,Active,Active,40,>85,36%,47,50,Active,Active,Active,85,Active,–,–,–,–
inactive,–,CC[C@H](C)[C@H](NC(=O)[C@@H](NC(=O)[C@H](C)NC(=O)[C@H](Cc1ccc(O)cc1)NC(=O)CNC(=O)[C@H](CC(C)C)NC(=O)[C@H](CCC(=O)O)NC(=O)[C@H](CC(C)C)NC(=O)[C@H](Cc1ccc(O)cc1)NC(=O)[C@H](CCSC)NC(=O)[C@H](CCC(N)=O)NC(=O)[C@H](CCCCN)NC(C)=O)[C@@H](C)O)C(=O)N[C@@H](CCCCN)C(=O)N[C@@H](Cc1c[nH]c2ccccc12)C(=O)N[C@@H](CC(C)C)C(N)=O (Ac-KQMYLELGYATIKWL-NH2),inactive,inactive,–,inactive,–,–,inactive,–,–,–,–,–,–,–,inactive,inactive,inactive,inactive
